# Assay outcomes (PubChem BioAssay)
# Only some compounds are listed: those with a hit (about 4.4% of all), similar ones and a draw of the others.
# m5-HT2A agonist – activates the mouse 5-HT2A serotonin receptor; 360,000 compounds, 0.66% hits; CHO-K1 mHTR2A beta-arrestin complementation, luminescence; percent of 30 µM serotonin response; AID 624169; P35363; activation, % at 7.6 µM;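 active = activation above a run cutoff, the mean activation of all tested compounds plus 3 SD, cut at about 14% in these data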;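 also: 0% = plate median of compound wells and 100% = 30 µM serotonin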
# Target sequence (P35363 whole entry, looked up): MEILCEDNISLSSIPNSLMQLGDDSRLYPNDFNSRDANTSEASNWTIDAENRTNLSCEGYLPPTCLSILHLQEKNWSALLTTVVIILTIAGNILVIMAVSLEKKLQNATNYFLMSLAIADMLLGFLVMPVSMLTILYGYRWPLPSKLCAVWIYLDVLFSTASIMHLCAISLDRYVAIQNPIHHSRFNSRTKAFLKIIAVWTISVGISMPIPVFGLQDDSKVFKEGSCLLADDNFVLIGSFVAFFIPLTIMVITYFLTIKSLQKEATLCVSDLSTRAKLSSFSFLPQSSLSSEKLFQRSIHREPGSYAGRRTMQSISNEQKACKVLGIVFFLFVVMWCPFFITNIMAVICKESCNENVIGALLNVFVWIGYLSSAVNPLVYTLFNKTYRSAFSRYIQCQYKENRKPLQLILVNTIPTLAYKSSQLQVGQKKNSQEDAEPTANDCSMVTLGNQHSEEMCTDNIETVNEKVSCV
# MsrA inhibitor – inhibitors of bovine MsrA. purified bovine MsrA, absorbance read-out. inhibition, % at 15.5 µM. 360,000 compounds, 0.75% hits. AID 651718; in the data active = inhibition above about 4.5%;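 also: 0% = vehicle wells with enzyme and 100% = reference inhibitor wells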
# bovine MsrA act – activates bovine MsrA enzyme; purified bovine MsrA, absorbance read-out; activation, % at 10.6 µM; 360,000 compounds, 0.3% hits; AID 602163; in the data active = activation above about 7.5%;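 also: 0% = vehicle and 100% = reference activator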
# TbMetRS inhib – blocks T. brucei methionyl-tRNA synthetase activity | inhibition, % at 11.9 µM | 360,000 compounds, 0.4% hits | purified T. brucei MetRS, ATP depletion, Kinase-Glo luminescence | AID 624268;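 active = inhibition above a per-plate cutoff of the control wells' mean inhibition plus 3 SD, cut at about 5.5% in these data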;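 also: 0% = DMSO wells median and 100% = median of wells with control inhibitor compound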
#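 Material – parasite MetRS enzyme · Medium – HEPES-MgCl2-KCl buffer plus DTT, spermine, BSA, pyrophosphatase · Reagent – ATP, methionine and E. coli bulk tRNA substrates · Times – 15 min enzyme-compound preincubation, 2 h reaction, 10 min detection, 25 °C · Measured by – luminescence of leftover ATP · Evaluation – percent inhibition relative to median high and low control wells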
# AHR activator – activates the human aryl hydrocarbon receptor. 320,000 compounds, 2.5% hits. AHR-responsive luciferase reporter cells, luminescence. activation, % at 5 µM; in the data active = activation above about 47%;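 also: 0% = vehicle wells and 100% = reference agonist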
# AI-2 QS modul – modulates the Vibrio harveyi AI-2 quorum sensing system. 300,000 compounds, 0.4% hits. activity change, % at 7.5 µM. Vibrio harveyi JMH597 AI-2 luminescence/OD600 ratio, 9 h; active compounds read low; strain lacks LuxN and CqsS sensors; 0 = neutral-control median; in the data active = activity change below about -75%, passing the limit was not always enough;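 also: luminescence divided by OD600 gain over 9 h not by final OD600 alone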
# * marks the source's active call; other numbers are inactive results; . = not tested or not shown.
SMILES,m5-HT2A agonist,MsrA inhibitor,bovine MsrA act,TbMetRS inhib,AHR activator,AI-2 QS modul
NC(=O)c1ccc(Cn2c(C(=O)c3cc(Cl)c(N)c(Cl)c3)c3ccccc3[n+]2[O-])cc1,-8,1,1,0,78*,.
CCN(c1ccc(OC)cc1)S(=O)(=O)N1CCCC(C(=O)NC(C)c2ccccc2)C1 (centres undefined),5,0,0,0,.,.
Nc1c(C(=O)N2CCOCC2)sc2nc3c(cc12)CCCC3,-3,0,-1,-1,49*,18
COc1ccc(-n2c(SCC(=O)NCC3CCCO3)nc3c([nH]c4ccccc43)c2=O)cc1 (centres undefined),-6,1,-1,0,8,20
CCNc1nc(NCC)n2c(SCC(=O)Nc3ccc(CC)cc3)nnc2n1,-4,.,-3,0,50*,22
CCCCOc1ccc(Br)cc1/C(C)=N/NC1=NCCN1,-5,-1,5,0,57*,17
COC(=O)c1cc2c(c3c4cc(F)ccc4n(S(=O)(=O)c4ccc(C)cc4)c13)C(=O)N(C)C2,.,1,.,.,.,.
N#Cc1ccc(NC(=O)Nc2ccc(Cl)cc2)cc1,-1,0,-5,1,-10,-147*
Cc1ccc(S(=O)(=O)/N=C2/NC(=O)/C(=C/c3ccccc3)S2)cc1,6,4.6*,-4,0,0,45
O=C(NCc1ccccc1Br)c1ccncc1,-4,-1,-2,0,12,-2
COc1cc(C)c(CN2CCC(n3nccc3NC(=O)C3CCOC3)CC2)cc1C (centres undefined),9,-1,-1,0,2,-8
NC(=O)CCCn1c(C(=O)c2cc(Cl)c(N)c(Cl)c2)c2ccc(C(F)(F)F)cc2[n+]1[O-],-2,2,0,0,55*,14
Cn1ccsc1=NC(=O)c1cccc(OC(F)F)c1,3,3,-1,0,40,21
COc1cc2c(cc1OC)CN(C(=O)c1ccc(N3CCCC3)c([N+](=O)[O-])c1)CC2,1,0,-2,0,-6,12
Cc1cc(C)cc(NC(=O)N2CCc3ccccc3C2)c1,-7,0,-3,0,.,17
C/C(=N\Nc1cccc2cccnc12)c1ccccn1,0,2,-7,-1,47*,8
O=C(Nc1ccc(F)cc1)Nc1ccc2c(c1)OCO2,-3,2,-3,0,67*,4
COc1cccc2c1O/C(=N\O)C(C(=O)Nc1ccc(C)cc1)C2 (centres undefined),2,-1,-2,0,23,-89*
NS(=O)(=O)c1ccc(-n2nc(C(=O)O)cc2-c2ccc(Cl)cc2)cc1,0,1,-10,-1,2,18
CC(C)(C)c1ccc(CNc2ccc([N+](=O)[O-])cn2)cc1,2,0,-11,-1,4,-83*
CC(C)Sc1nc(C(F)(F)F)cc(=O)n1-c1ccccc1,1,0,14*,0,1,23
Cc1cc(C)c2nc3sc(C(=O)N4CCOCC4)c(N)c3cc2c1,-4,0,-2,0,72*,7
CC(=NCCc1ccccc1)C1=C(O)CSC1=O,2,1,-14,-1,49*,17
CCOC(=O)c1cnc2c(cnn2C)c1NCCCN(C)C,-1,1,-11,-1,-1,16
Cc1cc(Nc2cccc([N+](=O)[O-])c2)cc(=O)n1-c1cccc([N+](=O)[O-])c1,.,1,.,.,.,.
SMILES,m5-HT2A agonist,MsrA inhibitor,bovine MsrA act,TbMetRS inhib,AHR activator,AI-2 QS modul
O=C(Nc1ccc(N2CCOCC2)cc1)NC1CCCCC1,15*,0,-6,-1,4,11
CCN(CC)c1ncnc2c1ncn2[C@H]1CN(Cc2ccccc2)C[C@@H](COC(C)=O)O1,0,0,0,0,.,.
COCCNC(=O)c1cc2c(-c3ccc(Cl)cc3)nn(C)c2s1,-2,0,-1,0,59*,-4
COc1cccc(CC(O)CC2c3c(cc4c(c3OC)OCO4)CCN2C)c1 (centres undefined),-11,0,6,0,.,.
NS(=O)(=O)c1ccc(N/N=C/c2ccc3c(c2)OCO3)c([N+](=O)[O-])c1,9,0,-2,1,114*,8
CCCCCCCCN1C(=O)[C@@H](CC(=O)N2CCN(C(=O)C3CC3)CC2)C[C@@]2(C(=O)OC)C1=C[C@H](C1CCCC1)O[C@@H]2C,.,-1,.,.,.,.
Cc1cccc(NC(=O)CSCC(=O)OCc2ccccn2)c1,-4,0,-10,-1,5,13
Cc1cccc(NC(=O)CSc2nnc(-c3ccco3)c(-c3ccco3)n2)c1,4,4.9*,-10,0,.,.
CC(=O)N(c1nc2ccccc2s1)N1C(=O)c2ccccc2C1=O,.,1,.,.,.,.
CCCn1c(O)c(N=NC(=O)CNC(=O)c2cccnc2)c2ccccc21,-5,2,1,-1,17,22
CCC(=Cc1ccccc1OC)c1ccncc1,0,1,-3,0,.,.
C=CCNC(=S)N/N=C/c1ccc(-c2ccc(OC)cc2)o1,5,2,-6,-1,64*,23
COc1cccc(C=Nc2ccccc2C(=O)Nc2nccs2)c1OC,1,2,-6,-2,-1,-7
COc1ccc(NC(=O)C(=O)NCCO)cc1Cl,4,0,-10,-1,59*,-7
Nc1cc(-c2ccccc2)ccc1O,0,0,-2,1,22,30
O=C(Nc1ccc(O)cc1)/C(=C\C=C\c1ccccc1)NC(=O)c1ccccc1,-1,1,-7,-1,3,-74
Cc1cc(C(=O)OCC(=O)Nc2cccc(S(=O)(=O)N(C)C)c2)c(C)o1,12,0,-2,0,2,-89*
C=C(C)C1CC=C(CN2CC(C)OC(C)C2)CC1 (centres undefined),1,0,-3,0,-2,38
C=CS(=O)(=O)N(C(=C)C(=O)OC)S(C)(=O)=O,.,0,.,.,.,.
CN(C)S(=O)(=O)c1ccc(NC(=O)/C=C/c2ccccc2Cl)cc1,-1,-1,-2,-3,-7,-93*
Oc1c(/C=N/Nc2cccc3cccnc23)ccc2ccccc12,-3,1,-3,0,48*,11
COc1ccc(NC(=O)Nc2nnc(-c3ccccc3F)s2)cc1,4,1,-3,0,71*,27
CCc1c(C)nc(SCC(=O)c2cccs2)c(C#N)c1C,4,0,-3,0,94*,18
N#C/C(=C1\CCCN1)c1nc2ccccc2c(=O)[nH]1,1,2,-2,0,15,17
O=C(NC12CC3CC(CC(C3)C1)C2)c1ccc([N+](=O)[O-])o1,1,0,-2,-1,-2,-210*
Clc1ccc2oc(-c3cccnc3)nc2c1,-1,0,-12,-1,4,17
